# Bioassay records (PubChem)
# Shown are actives, neighbours in structure and some others; about 2% of the full set was active somewhere.
# Xi reactivation: X-chromosome reactivation activator | XiGFP mouse fibroblasts, % GFP-positive cells imaging, 3 d; cells co-treated with 5-aza-dC sensitizer; scaled so ellipticine positive control = 100% | activation, % at 7.58 µM | 360,000 tested, 0.055% active | AID 743238;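 active means mean normalized replicate activation at least 10% and every replicate at or above 10%; inconclusive means only one of the two criteria met; inactive means mean below 10% and not all replicates reach 10%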;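 further: 0% = median of on-plate neutral control wells and 100% = ellipticine 6 µM median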
#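 Assay system – SV40-immortalized XiGFP fibroblast cells, line 68-5-11 · Buffer or medium – DMEM supplemented with 5-aza-dC as sensitizing agent · Dosing – one concentration, pinned · Benchmarks – positive control ellipticine, 6 µM final · Times – 3 days compound exposure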
# S100A4 MyoIIA: blocks human S100A4 binding to myosin IIA peptide; AID 652163; S100A4/TAMRA-MyoIIA peptide fluorescence polarization; 360,000 tested, 0.14% active; inhibition, % at 10.7 µM;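 active means mean inhibition of at least 70% across replicates, with every replicate also reaching that level; inconclusive means mean inhibition reaches 70% but some replicates fall short; inactive means mean inhibition below 70%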
# Target sequence (P26447 whole entry, looked up): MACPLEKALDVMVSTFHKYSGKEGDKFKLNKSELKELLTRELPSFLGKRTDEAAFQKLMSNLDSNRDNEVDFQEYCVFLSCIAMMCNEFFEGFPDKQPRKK
#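 assay system = human S100A4 monomer with TAMRA-labelled myosin IIA peptide | also added = labelled myosin peptide probe, 5 nM | incubation = 5 min between mix addition and reading | control set = DMSO and TFP controls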
# E-sel inducer: induces E-selectin expression in human endothelial cells. P16581. HUVEC E-selectin immunofluorescence imaging; normalized: neutral wells 0, TNF-alpha wells 100. activation, % at 7.58 µM. 260,000 tested, 0.37% active. AID 686992;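 active means mean E-selectin-positive cell signal at least 10% of the positive control, reached in at least 60% of replicates, without over 20% cell loss; inconclusive means no rule given, readout overlaps actives, possibly toxicity-flagged; inactive means the rest, including those meeting only one limit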
#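 Test system: HUVEC | Signal: Immunofluorescence imaging | Read-out: Percent E-selectin-positive cells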
# DENV2 CPE: inhibitors of DENV2 cytopathic effect; CPE inhibition, % at 9.99 µM; DENV2-infected cells, cytopathic effect rescue, plate reader; 350,000 tested, 1.7% active; in the data active means CPE inhibition above about 20%, passing the limit was not always enough; inconclusive means no clear call, values can overlap the other calls; tested in BHK-21 cells;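 further: 0% = median of neutral control wells and 100% = median of positive control wells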
# Numbers without * were called inactive; ? = inconclusive; nt = not tested or not shown; ! = not confirmed by another sample.
SMILES,Xi reactivation,S100A4 MyoIIA,E-sel inducer,DENV2 CPE
COc1cccc(CN2[C@@H](CO)[C@@H](c3ccccc3)C23CN(C(=O)C2CC2)C3)c1,0,-5,0,16
Cc1cccc(NS(=O)(=O)c2ccc(C(=O)NCC(c3ccco3)N(C)C)cc2)c1C (stereo not drawn),0,-7,0,5
COc1ccc(NC(=O)Nc2ccc3c(c2)C(=O)N([C@H](C)CO)C[C@@H](C)[C@@H](CN(C)C(=O)Nc2ccc(OC)cc2)OCCCC[C@@H](C)O3)cc1,0,3,0,48*
O=C(C[C@H]1CC[C@H](NS(=O)(=O)c2cccc(F)c2)[C@@H](CO)O1)NCc1ccc2c(c1)OCO2,0,105*,0,-6
Cc1cccc(-c2ccc(C3[C@H]4CNC[C@@H]3N4C(=O)Nc3ccc(F)cc3)cc2)c1 (stereo partly drawn),0,2,0,28*!
C[C@H](CO)N1C[C@H](C)[C@@H](CN(C)S(C)(=O)=O)Oc2ccc(NC(=O)C3CCCCC3)cc2CC1=O,0,-3,27*,18
Cc1cccc(NC(=O)CSC2=NN3CCCC(=O)N=C3S2)c1C,0,1,-1,8
Cc1ccc(C=C2SC(=S)N(CCCC(=O)Nc3cccc(C(=O)O)c3)C2=O)cc1,0,-2,1,-3
Cc1cc(C)nc(N2CCCC(C(=O)NCCc3cccc(F)c3)C2)n1 (stereo not drawn),nt,-5,nt,19
CCOC(=O)/C=C1/SCC(=O)N1Cc1ccc(Br)cc1,0,-3,0,5
Nc1cccc(O)c1,nt,-1,nt,21*
CC(C)NC(=O)N(C)C[C@@H]1Oc2ccc(NC(=O)Cc3ccccc3)cc2C(=O)N([C@H](C)CO)C[C@H]1C,-1,-2,nt,78*
Cc1cn2c(N)c(C=C3C=C(Cl)C(=O)C(Cl)=C3)c(=O)nc2s1,0,-7,142*,16
C[C@H](CO)N1C[C@H](C)[C@H](CN(C)C(=O)Nc2ccc3c(c2)OCO3)Oc2c(NS(=O)(=O)c3ccc(Cl)cc3)cccc2C1=O,0,-1,50*,-8
Cc1cc(C)cc(NC(=O)Cn2nnc(C(=O)NCc3cccs3)c2N)c1,0,3,0,27*
COc1cccc(CNC(=O)c2ccc3c(c2)S(=O)(=O)N=C2CCCCCN23)c1,0,1,nt,-5
COc1ccc2c(c1OC)CCC2=O,nt,nt,-3,nt
NC(=O)C1CCN(c2nc(-c3ccccc3-c3ccccc3)cs2)CC1,0,-10,139*,-7
O=S(=O)(Nc1ncnc2scc(-c3ccc(F)cc3)c12)c1cc(F)ccc1F,0,-4,1,2
O=S(=O)(Cc1ccccc1)N1CCCCN2[C@H](C1)[C@H](c1ccc(-c3ccc(F)cc3)cc1)[C@@H]2CO,0,6,-1,?
CNC[C@H]1OCCCC[C@@H](C)Oc2ccc(NS(=O)(=O)c3cn(C)cn3)cc2C(=O)N([C@@H](C)CO)C[C@H]1C,0,nt,0,64*
COc1cccc(C2NC(=S)NC(C)=C2C(C)=O)c1 (stereo not drawn),0,0,2,57*
CCN(CC)c1ccc(/C=N/N2C(=O)c3ccccc3C2=O)c(O)c1,0,3,nt,42*
COc1ccc(S(=O)(=O)N(C)C[C@@H]2Oc3c(NC(=O)Nc4ccc5c(c4)OCO5)cccc3C(=O)N([C@@H](C)CO)C[C@@H]2C)cc1,0,5,5,27*
O=C(CSc1nnc(NC(=O)Cc2ccc(F)cc2)s1)NCc1ccco1,0,-1,7,-4
SMILES,Xi reactivation,S100A4 MyoIIA,E-sel inducer,DENV2 CPE
FC(F)(F)c1ccccc1CN1CCC(Cc2ccccc2)CC1,0,-8,3,0
Cc1ccc(S(=O)(=O)N(C)C[C@H]2Oc3ccc(NC(=O)Cc4ccccc4)cc3C(=O)N([C@H](C)CO)C[C@@H]2C)cc1,0,16,0,66*
O=C1CC(c2ccccc2)CC(O)=C1C=NCc1ccncc1 (stereo not drawn),0,-2,nt,-1
CO[C@@H]1CN(C)C(=O)c2cc(NC(C)=O)ccc2OC[C@@H](C)N(C(=O)CC2CC2)C[C@H]1C,nt,-9,nt,27*
Cc1cccc(C)c1NC(=S)NC(C)CCc1ccccc1 (stereo not drawn),0,3,nt,47*
COc1ccccc1NC(=O)N1C[C@@H]2[C@H](c3ccccc31)[C@H](CO)N2C(C)=O,1,-1,0,-10
Cc1cc2oc(=O)cc(CN3CCC(C)CC3)c2cc1C,0,-16,1,2
C[C@@H]1CN([C@@H](C)CO)C(=O)c2cccc(NC(=O)Nc3ccc(F)cc3)c2O[C@H]1CN(C)CC1CCCCC1,0,-21,58*,-1
O=C(Nc1ccccc1)c1nc[nH]c1C(=O)N1CCc2ccccc2C1,0,-1,0,4
Cc1cc2ccccn2c1C(=O)c1ccccc1Br,0,-7,nt,42*
CO[C@@H]1CN(C)C(=O)c2ccc(NC(=O)Nc3cccc(F)c3)cc2OC[C@@H](C)NC[C@H]1C,0,-7,1,3
CCC(=O)N1CCCCN2[C@@H](CO)[C@H](c3ccc(-c4ccc(F)cc4)cc3)[C@@H]2C1,0,0,0,25*
COc1ccc(NC(=O)N(C)C[C@H]2Oc3ccc(NC(=O)CCCCCC(=O)Nc4ccccc4N)cc3CC(=O)N([C@@H](C)CO)C[C@H]2C)cc1,0,7,32*,9
CC(CNC(=O)C1CCCCC1)NC(=O)C1CCCCC1 (stereo not drawn),nt,-2,nt,16
C[C@@H]1CN([C@H](C)CO)S(=O)(=O)c2ccc(C#CC(C)(C)O)cc2O[C@H]1CN(C)C(=O)C1CCCCC1,0,-25,1,14
CCC(=O)N1CC2(CN(Cc3ccc(F)cc3)C2)c2c(n(C)c3cc(OC)ccc23)[C@@H]1CO,0,-10,0,21*
COc1ccc(NC(=O)N(C)C[C@@H]2Oc3ccc(NS(C)(=O)=O)cc3CC(=O)N([C@H](C)CO)C[C@@H]2C)cc1,0,-5,0,34*
C=CCn1c(=O)n(CCOC)c(=O)c2sc3ccccc3c21,0,0,3,1
CC(=O)c1ccc(OCC(=O)Nc2cccc(S(=O)(=O)N3CCCC3)c2)cc1,0,-7,-2,-2
Cc1cc(NC(=O)CSCC(=O)Nc2nc3ccccc3s2)no1,0,3,1,45*
C[C@@H]1CN([C@@H](C)CO)C(=O)c2cc(NC(=O)Nc3ccc(F)cc3)ccc2O[C@@H](C)CCCCO[C@@H]1CN(C)C(=O)C1CCCCC1,0,-7,0,-2
O=C(O)[C@H]1[C@H](CO)[C@H]2Cn3c(ccc(/C=C/c4ccccc4)c3=O)[C@H]2N1C(=O)c1cnccn1,0,-11,1,103*
C[C@@H]1CN([C@@H](C)CO)C(=O)Cc2cc(NC(=O)C3CC3)ccc2O[C@H]1CN(C)S(=O)(=O)c1ccccc1,-1,0,nt,34*
CC(C)NC(=O)Nc1ccc2c(c1)C(=O)N([C@H](C)CO)C[C@H](C)[C@H](CN(C)S(=O)(=O)c1ccc(Cl)cc1)OCCCC[C@@H](C)O2,0,0,nt,4
O=C(c1ccccn1)N1CC[C@@H]2[C@H]1c1cc(-c3ccc(F)cc3)ccc1N[C@@H]2CO,0,-3,2,6
